Activity calls are given as the source filed them. The calls are words filed in the database; no cut-off is given here.
Legend:
[1] = tested on: Trypanosoma brucei rhodesiense; assay: Antitrypanosomal activity against Trypanosoma brucei rhodesiense STIB900; assay type: functional, organism-based
[2] = Selectivity index, ratio of IC50 for rat L6 cells to IC50 for Trypanosoma brucei rhodesiense STIB900; assay type: toxicity, cell-based; conditions: read-out: Ratio IC50
Plasmodium falciparum = assay: Antimalarial activity against chloroquine-resistant Plasmodium falciparum K1; assay type: functional, organism-based
[3] = Selectivity index, ratio of IC50 for rat L6 cells to IC50 for chloroquine-resistant Plasmodium falciparum K1; assay type: toxicity, cell-based; conditions: read-out: Ratio IC50
Leishmania donovani = assay: Antileishmanial activity against Leishmania donovani MHOM/SD/62/1S-CL2D amastigotes; assay type: functional, organism-based
Summary of the method: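 IC50 taken as the average of duplicate determinations against L. donovani.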

[4] = Selectivity index, ratio of IC50 for rat L6 cells to IC50 for Leishmania donovani MHOM/SD/62/1S-CL2D amastigotes; assay type: toxicity, cell-based; conditions: read-out: Ratio IC50
L6 = assay: Cytotoxicity against rat L6 cells; assay type: cell-based
Summary of the method: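 Rat L6 myoblasts served as the cytotoxicity measure. IC50 is the average of duplicate determinations.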

[5] = tested on: Trypanosoma brucei rhodesiense; assay: Antitrypanosomal activity against Trypanosoma brucei rhodesiense STIB900 infected NMRI mouse assessed as infection cure rate at 5 mg/kg, ip dosed for 4 days; assay type: functional, organism-based; set-up: dose 5 mg/kg
Summary of the method: (§1)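 Mice infected with T. b. rhodesiense STIB900 were dosed intraperitoneally once daily for 4 days. Outcome was scored as cured/infected animals out of groups of four, plus mean survival days post infection for mice showing parasitemia relapse.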

[6] = tested on: Trypanosoma brucei rhodesiense; assay: Antitrypanosomal activity against Trypanosoma brucei rhodesiense STIB900 infected NMRI mouse assessed mean survival time at 5 mg/kg, ip dosed for 4 days; assay type: functional; conditions: route intraperitoneal
Mus musculus = assay: Toxicity in ip dosed NMRI mouse infected with Trypanosoma brucei rhodesiense STIB900; assay type: organism-based; conditions: in vivo
[7] = tested on: Trypanosoma brucei rhodesiense; assay: Antitrypanosomal activity against Trypanosoma brucei rhodesiense STIB900 infected NMRI mouse assessed as infection cure rate at 10 mg/kg, ip dosed for 4 days; assay type: functional, organism-based; set-up: dose 10 mg/kg; summary of the method: as §1
[8] = tested on: Trypanosoma brucei rhodesiense; assay: Antitrypanosomal activity against Trypanosoma brucei rhodesiense STIB900 infected NMRI mouse assessed mean survival time at 10 mg/kg, ip dosed for 4 days; assay type: functional; conditions: route intraperitoneal
[9] = tested on: Trypanosoma brucei rhodesiense; assay: Antitrypanosomal activity against Trypanosoma brucei rhodesiense STIB900 infected NMRI mouse assessed as infection cure rate at 20 mg/kg, ip dosed for 4 days; assay type: functional, organism-based; set-up: dose 20 mg/kg; summary of the method: as §1
[10] = tested on: Trypanosoma brucei rhodesiense; assay: Antitrypanosomal activity against Trypanosoma brucei rhodesiense STIB900 infected NMRI mouse assessed mean survival time at 20 mg/kg, ip dosed for 4 days; assay type: functional; conditions: route intraperitoneal
[11] = tested on: Trypanosoma brucei rhodesiense; assay: Antitrypanosomal activity against Trypanosoma brucei rhodesiense STIB900 infected NMRI mouse assessed mean survival time at 100 mg/kg, po dosed for 4 days; assay type: functional

CC(C)NC(=N)c1cccc(OCc2ccc(COc3cccc(C(=N)NC(C)C)c3)cc2)c1
IC50 [1]: 1.2 µM
selectivity ratio [2]: 72.4
IC50 (Plasmodium falciparum): 0.0474 µM
selectivity ratio [3]: 1830
IC50 (Leishmania donovani): 14.8 µM
selectivity ratio [4]: 5.89
IC50 (L6): 87 µM

CC(C)NC(=N)c1ccc(OCc2ccc(COc3ccc(C(=N)NC(C)C)cc3)cc2)cc1
IC50 [1]: 0.0748 µM
selectivity ratio [2]: > 2230
IC50 (Plasmodium falciparum): 0.017 µM
selectivity ratio [3]: > 9820
IC50 (Leishmania donovani): 7.99 µM
selectivity ratio [4]: > 20.9
IC50 (L6): > 167 µM
Activity [5]: inactive
Survival [6]: 17 days
Activity (Mus musculus): Toxic

CC(C)NC(=N)c1ccc(OCc2cccc(COc3ccc(C(=N)NC(C)C)cc3)c2)cc1
IC50 [1]: 0.068 µM
selectivity ratio [2]: > 2490
IC50 (Plasmodium falciparum): 0.0036 µM
selectivity ratio [3]: > 46900
IC50 (Leishmania donovani): 7.27 µM
selectivity ratio [4]: > 23.2
IC50 (L6): > 169 µM
Activity [7]: Active
Activity [5]: Active
Survival [8]: >60 days
Survival [6]: >51.5 days

c1cc(OCc2ccccc2COc2cccc(C3=NCCN3)c2)cc(C2=NCCN2)c1
IC50 [1]: 24.2 µM
selectivity ratio [2]: 2.75
IC50 (Plasmodium falciparum): 0.362 µM
selectivity ratio [3]: 184
IC50 (Leishmania donovani): > 100 µM
selectivity ratio [4]: < 0.665
IC50 (L6): 66.5 µM

c1cc(COc2ccc(C3=NCCN3)cc2)ccc1COc1ccc(C2=NCCN2)cc1
IC50 [1]: 0.38 µM
selectivity ratio [2]: 79.5
IC50 (Plasmodium falciparum): 0.018 µM
selectivity ratio [3]: 1680
IC50 (Leishmania donovani): 1.9 µM
selectivity ratio [4]: 15.9
IC50 (L6): 30.2 µM
Activity [9]: inactive
Survival [10]: 15 days

c1cc(COc2ccc(C3=NCCN3)cc2)cc(COc2ccc(C3=NCCN3)cc2)c1
IC50 [1]: 0.0462 µM
selectivity ratio [2]: 2670
IC50 (Plasmodium falciparum): 0.018 µM
selectivity ratio [3]: 6860
IC50 (Leishmania donovani): 3.99 µM
selectivity ratio [4]: 30.9
IC50 (L6): 123 µM
Activity [9]: inactive
Survival [10]: 22.8 days

N=C(NO)c1ccc(OCc2cccc(COc3ccc(C(=N)NO)cc3)c2)cc1
IC50 [1]: > 62.6 µM
selectivity ratio [2]: < 0.104
IC50 (Plasmodium falciparum): > 10.4 µM
selectivity ratio [3]: < 0.628
IC50 (Leishmania donovani): > 100 µM
selectivity ratio [4]: < 0.0653
IC50 (L6): 6.53 µM
Survival [11]: >38.3 days

N=C(N)c1ccc(OCc2cccc(COc3ccc(C(=N)N)cc3)c2)cc1
IC50 [1]: 0.0021 µM
selectivity ratio [2]: 4350
IC50 (Plasmodium falciparum): 0.0256 µM
selectivity ratio [3]: 357
IC50 (Leishmania donovani): 3.26 µM
selectivity ratio [4]: 2.8
IC50 (L6): 9.14 µM
Survival [8]: >35.5 days

c1ccc(COc2ccc(C3=NCCN3)cc2)c(COc2ccc(C3=NCCN3)cc2)c1
IC50 [1]: 0.647 µM
selectivity ratio [2]: 168
IC50 (Plasmodium falciparum): 0.0104 µM
selectivity ratio [3]: 10500
IC50 (Leishmania donovani): 3.66 µM
selectivity ratio [4]: 29.8
IC50 (L6): 109 µM

c1cc(OCc2ccc(COc3cccc(C4=NCCN4)c3)cc2)cc(C2=NCCN2)c1
IC50 [1]: 1.42 µM
selectivity ratio [2]: 13.9
IC50 (Plasmodium falciparum): 0.113 µM
selectivity ratio [3]: 175
IC50 (Leishmania donovani): > 200 µM
selectivity ratio [4]: < 0.099
IC50 (L6): 19.8 µM

N=C(N)c1ccc(OCc2ccc(COc3ccc(C(=N)N)cc3)c3ccccc23)cc1
IC50 [1]: 0.234 µM
selectivity ratio [2]: 121
IC50 (Plasmodium falciparum): 0.126 µM
selectivity ratio [3]: 224
IC50 (L6): 28.3 µM

N=C(N)c1ccc(-c2ccc(-c3ccc(C(=N)N)cc3)o2)cc1 [FURAMIDINE]
IC50 [1]: 0.0032 µM

N=C(N)c1ccc(OCc2ccccc2COc2ccc(C(=N)N)cc2)cc1
IC50 [1]: 0.144 µM
selectivity ratio [2]: 209
IC50 (Plasmodium falciparum): 0.153 µM
selectivity ratio [3]: 197
IC50 (Leishmania donovani): 3.82 µM
selectivity ratio [4]: 7.87
IC50 (L6): 30.1 µM
Activity [9]: inactive
Survival [10]: 13.5 days

From ChEMBL document CHEMBL1153610, “Synthesis and antiprotozoal activities of dicationic bis(phenoxymethyl)benzenes, bis(phenoxymethyl)naphthalenes, and bis(benzyloxy)naphthalenes” (Eur J Med Chem, 2009)
